Columns and labels:
CBP bromodomain [1] = target: T1, CBP bromodomain (Homo sapiens, UniProt Q92793); assay: CBP AlphaScreen assay with biotinylated small molecule probe compound C; format: binding; conditions: for loss in inhibitory activity against CBP: other warheads in place of 3,5-dimethylisoxazole; for loss in CBP inhibitory activity: compared to compound 23
CBP bromodomain [2] = target: T1, CBP bromodomain; assay: Differential scanning fluorometry; format: binding; conditions: for DSF selectivity: CBP and EP300 versus BRD4 BD1, compared with CBP30
BRD4 BD1 [3] = target: T2, BRD4 BD1 (Homo sapiens, UniProt O60885); assay: Differential scanning fluorometry; format: binding; conditions: temperature shift
EP300 (P300) bromodomain = target: T3, EP300 (P300) bromodomain (Homo sapiens, UniProt Q09472); assay: Differential scanning fluorometry; format: binding; conditions: temperature shift
T3 sequence (Q09472 1049-1156 limits assumed): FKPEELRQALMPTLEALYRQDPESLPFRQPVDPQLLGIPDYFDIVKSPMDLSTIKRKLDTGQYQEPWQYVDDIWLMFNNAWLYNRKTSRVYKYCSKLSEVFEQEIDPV

MYC expression level = assay: Immunoblot of MYC in MOLM13 cells; format: cell-based; conditions: 2 h
Procedure, shortened: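 MOLM13 cells seeded in 6-well plates at 1×10^6 cells/well and treated 2 h with DMSO or 3.0 μM test compound or reference CBP inhibitor. Protein extracted in RIPA plus protease inhibitor cocktail, run on Bis-Tris gels, wet-transferred to PVDF. Probed for MYC, β-actin, H3 and H3K27ac with IRDye secondaries.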

MOLM13 cells = assay: CellTiter-Glo cell viability, MOLM13; format: cell-based; conditions: 5 day, ATP-dependent luminescence
Procedure, shortened: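 MOLM13 cells seeded at 500/well in 384-well plates, given serially pre-diluted test compound or reference CBP inhibitor by pin transfer; 5-day incubation, then ATP-dependent luminescence (CellTiter-Glo).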

34 bromodomains = assay: BROMOSCAN profiling against 34 bromodomains; format: binding; conditions: 1 μM compound concentration
IRF4/MYC axis = assay: Immunoblot of MYC and IRF4 in MM.1S cells; format: cell-based; conditions: 24 h, 2.5 μM
Procedure, shortened: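 MM.1S cells exposed 24 h to DMSO or 2.5 μM of test compounds (CBP/EP300-selective and BRD4-selective). Lysates immunoblotted for MYC and IRF4, with β-actin as loading control.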

multiple myeloma lines = assay: Cell viability, multiple myeloma lines; format: cell-based; conditions: 5-day incubation
Procedure, shortened: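 Cells seeded at 500/well in 384-well plates; serially pre-diluted test compound added by pin transfer (100 nl). Viability read by CellTiter-Glo luminescence after 5-day incubation. Data normalized to DMSO control; IC50 from nonlinear regression curve fit.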

H3K27ac level = assay: Immunoblot of H3K27ac in MOLM13 cells; format: cell-based; conditions: 2 h
BRD4 BD1 [4] = target: T2, BRD4 BD1; assay: BRD4 AlphaScreen assay with biotinylated JQ1; format: binding
CBP = conditions: read-out: CBP IC50; cited from earlier work

T1 sequence (Q92793 1085-1192 limits assumed): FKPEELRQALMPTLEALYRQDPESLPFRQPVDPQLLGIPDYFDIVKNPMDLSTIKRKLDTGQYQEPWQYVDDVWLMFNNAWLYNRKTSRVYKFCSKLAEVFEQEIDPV

SMILES: CN1Cc2cc(-c3ccn4c(NC5CCCCC5)c(CCc5ccccc5)nc4c3)ccc2NC1=O [Compound 9]
- loss in inhibitory activity against CBP (CBP bromodomain [1]): greater than 10 fold

SMILES: Cc1noc(C)c1-c1ccn2c(NC3CCCCC3)c(CCc3ccccc3)nc2c1 [Compound 7, N-cyclohexyl-7-(3,5-dimethylisoxazol-4-yl)-2-phenethylimidazo[1,2-a]pyridin-3-amine]
- DSF activity against CBP (CBP bromodomain [2]; temperature shift): more active
- DSF activity toward BRD4 (BRD4 BD1 [3]): very modest activity
- DSF activity against EP300 (EP300 (P300) bromodomain): more active

SMILES: COc1ccc(CCc2nc3cc(-c4c(C)noc4C)ccn3c2NC2CCCCC2)cc1Cl [Compound 23, 2-(3-chloro-4-methoxyphenethyl)-N-cyclohexyl-7-(3,5-dimethylisoxazol-4-yl)imidazo[1,2-a]pyridin-3-amine]
- DSF selectivity (CBP bromodomain [2]): greater selectivity than the known inhibitor, CBP30
- MYC level (MYC expression level): caused MYC depletion
- MOLM13 cell growth inhibition (MOLM13 cells): IC50 values similar to CBP30
- more potent against CBP (CBP bromodomain [1]; compared to compound 16): 2 fold
- BROMOSCAN binding and selectivity (34 bromodomains): better binding and selectivity compared to compound 7 and 16
- IRF4/MYC axis perturbation (IRF4/MYC axis): perturbed
- MM cell growth inhibition (multiple myeloma lines): IC50 values similar to CBP30
- H3K27ac level (H3K27ac level): reduced the H3K27ac level similar to CBP30

SMILES: COc1ccc(CCc2nc3cc(-c4c(C)noc4C)ccc3n2C[C@H](C)N2CCOCC2)cc1Cl [CBP30, reference compound]
- IC50 (BRD4 BD1 [4]): 10.1 ± 0.55 µM
- IRF4/MYC axis perturbation (IRF4/MYC axis): perturbed

SMILES: COc1ccc(CCc2nc3cc(-c4c(C)noc4C)ccn3c2NC23CC4CC(CC(C4)C2)C3)cc1 [Compound 14, N-((3s,5s,7s)-adamantan-1-yl)-7-(3,5-dimethylisoxazol-4-yl)-2-(4-methoxyphenethyl)imidazo[1,2-a]pyridin-3-amine]
- decrease in CBP inhibitory potency (CBP bromodomain [1]; compared to compound 16): > 5 fold

SMILES: Cc1noc2cc(-c3ccn4c(NC5CCCCC5)c(CCc5ccccc5)nc4c3)ccc12 [Compound 11]
- loss in inhibitory activity against CBP (CBP bromodomain [1]): greater than 10 fold
- IRF4/MYC axis perturbation (IRF4/MYC axis): not with BRD4 inhibitor

SMILES: COc1ccc(CCc2nc3cc(-c4c(C)noc4C)ccn3c2NC(C)C)cc1 [Compound 17, 7-(3,5-dimethylisoxazol-4-yl)-N-isopropyl-2-(4-methoxyphenethyl)imidazo[1,2-a]pyridin-3-amine]
- decrease in CBP inhibitory potency (CBP bromodomain [1]; compared to compound 16): ~3 fold

SMILES: COc1ccc(CCc2nc3cc(-c4c(C)noc4C)ccn3c2NCCN2CCOCC2)cc1 [Compound 15]
- decrease in CBP inhibitory potency (CBP bromodomain [1]; compared to compound 16): ~2 fold

SMILES: Cc1noc(C)c1-c1ccn2c(NC(C)(C)C)c(CCc3ccccc3)nc2c1 [Compound 13, N-(tert-butyl)-7-(3,5-dimethylisoxazol-4-yl)-2-phenethylimidazo[1,2-a]pyridin-3-amine]
- decrease in CBP inhibitory potency (CBP bromodomain [1]; compared to compound 16): > 5 fold

SMILES: COc1ccc(CCc2nc3cc(-c4c(C)noc4C)ccn3c2NC(C)C)cc1OC [Compound 33, 2-(3,4-dimethoxyphenethyl)-7-(3,5-dimethylisoxazol-4-yl)-N-isopropylimidazo[1,2-a]pyridin-3-amine]
- loss in BRD4 inhibitory activity (BRD4 BD1 [4]; compared to compound 23): 4 fold
- loss in CBP inhibitory activity (CBP bromodomain [1]): 49 fold

SMILES: CCCOc1ccc(CCc2nc3cc(-c4c(C)noc4C)ccn3c2NC2CCCCC2)cc1 [Compound 20]
- decrease in CBP inhibitory potency (CBP bromodomain [1]; compared to compound 16): ~ 4 fold

SMILES: COc1ccc(CCc2nc3cc(-c4c(C)noc4C)ccn3c2NC2CCCCC2)cc1 [Compound 16, N-cyclohexyl-7-(3,5-dimethylisoxazol-4-yl)-2-(4-methoxyphenethyl)imidazo[1,2-a]pyridin-3-amine]
- DSF selectivity (CBP bromodomain [2]): greater selectivity than the known inhibitor, CBP30
- increase in CBP inhibitory potency (CBP bromodomain [1]; compared to compound 7): 5 fold

SMILES: COc1ccc(CCc2nc3cc(-c4c(C)noc4C)ccn3c2NCc2ccccc2)cc1 [Compound 21]
- decrease in CBP inhibitory potency (CBP bromodomain [1]; compared to compound 16): 10 fold

SMILES: COc1ccc(CCc2nc3cc(-c4c(C)noc4C)ccn3c2NC2CCCCC2)cc1OC [Compound 32]
- loss in CBP inhibitory activity (CBP bromodomain [1]): ~ 10 fold

SMILES: Cc1[nH]nc2cc(-c3ccn4c(NC5CCCCC5)c(CCc5ccccc5)nc4c3)ccc12 [Compound 10]
- loss in inhibitory activity against CBP (CBP bromodomain [1]): greater than 10 fold
- IRF4/MYC axis perturbation (IRF4/MYC axis): not with BRD4 inhibitor

SMILES: COc1ccc(CCc2nc3cc(-c4c(C)noc4C)ccn3c2NC(C)(C)C)cc1 [Compound 18]
- decrease in CBP inhibitory potency (CBP bromodomain [1]; compared to compound 16): > 5 fold

SMILES: COc1ccc(CCc2nc3cc(-c4c(C)noc4C)ccn3c2NCc2ccc(Cl)cc2)cc1 [Compound 22]
- decrease in CBP inhibitory potency (CBP bromodomain [1]; compared to compound 16): 10 fold
